# Measured values taken from ChEMBL document CHEMBL1139405, “N-Propynyl analogs of beta-phenylethylidenehydrazines: synthesis and evaluation of effects on glycine, GABA, and monoamine oxidase” (Bioorg Med Chem, 2008).
# Active and inactive are the calls of the source. No cut-off for these calls is given here.
# Tests used:
# [1] = biological target: 4-aminobutyrate aminotransferase, mitochondrial (Homo sapiens) (UniProt P80404); test: Inhibition of GABA-transaminase at 10 uM
# Method in brief: (§1)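 In vitro screen: GABASE incubated with compound in incubation buffer, with GABA-T activity read by a modified colorimetric method.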
# [2] = biological target: 4-aminobutyrate aminotransferase, mitochondrial (Homo sapiens) (UniProt P80404); test: Inhibition of GABA-transaminase at 100 uM; method in brief: as §1
# [3] = system: Rattus norvegicus; test: Ex vivo inhibition of monoamine oxidase B in Sprague-Dawley rat whole brain at 30 mg/kg, ip; assay type: functional; parameters: dose 30 mg/kg
# Method in brief: (§2)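 Male Sprague–Dawley rats (~300 g) dosed i.p. in corn oil, killed at 3, 6 or 12 h; whole-brain water homogenate diluted in 0.2 M potassium phosphate pH 7.4. Activity as % of vehicle control; N = 3–6 per group.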
# [4] = system: Rattus norvegicus; test: Ex vivo inhibition of GABA-transaminase in Sprague-Dawley rat whole brain at 30 mg/kg, ip after 3 hrs relative to control; assay type: functional; details: route intraperitoneal
# Method in brief: (§3)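 Male Sprague–Dawley rats (~300 g) dosed i.p. in corn oil, killed 3, 6 or 12 h later; whole-brain homogenate (5 volumes ice-cold water). GABA-T measured radiochemically: homogenate incubated with radiolabeled GABA in buffer containing pyridoxal phosphate, products isolated with tri-n-octylamine liquid anion exchanger, scintillation counting. Activity as % of vehicle control; N = 4–5 per group.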
# [5] = system: Rattus norvegicus; test: Ex vivo increase in brain alanine level in Sprague-Dawley rat whole brain at 30 mg/kg, ip after 3 hrs relative to control; assay type: functional; details: route intraperitoneal
# Method in brief: (§4)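 Male Sprague–Dawley rats (~300 g) given drug i.p. in corn oil vehicle, killed by decapitation at 3, 6 or 12 h; brains flash-frozen, homogenized in 5 volumes ice-cold water. Homogenate deproteinized in ice-cold methanol, centrifuged, OPA/isobutyryl-L-cysteine derivatized; HPLC with fluorescence detection, C18 column at 30 °C. Expressed as % of vehicle control; N = 3–5 per group.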
# [6] = system: Rattus norvegicus; test: Ex vivo inhibition of GABA-transaminase in Sprague-Dawley rat whole brain at 30 mg/kg, ip after 6 hrs relative to control; assay type: functional; details: route intraperitoneal; method in brief: as §3
# [7] = system: Rattus norvegicus; test: Ex vivo inhibition of monoamine oxidase A in Sprague-Dawley rat whole brain at 30 mg/kg, ip; assay type: functional; parameters: dose 30 mg/kg; method in brief: as §2
# [8] = system: Rattus norvegicus; test: Ex vivo increase in brain GABA level in Sprague-Dawley rat whole brain at 30 mg/kg, ip after 3 hrs relative to control; assay type: functional; details: route intraperitoneal; method in brief: as §4
# [9] = system: Rattus norvegicus; test: Ex vivo inhibition of GABA-transaminase in Sprague-Dawley rat whole brain at 30 mg/kg, ip after 12 hrs relative to control; assay type: functional; details: route intraperitoneal; method in brief: as §3
# [10] = biological target: T1, Amine oxidase [flavin-containing] A (Rattus norvegicus, UniProt P21396); test: Inhibition of rat brain monoamine oxidase A
# T1 sequence (P21396 whole entry): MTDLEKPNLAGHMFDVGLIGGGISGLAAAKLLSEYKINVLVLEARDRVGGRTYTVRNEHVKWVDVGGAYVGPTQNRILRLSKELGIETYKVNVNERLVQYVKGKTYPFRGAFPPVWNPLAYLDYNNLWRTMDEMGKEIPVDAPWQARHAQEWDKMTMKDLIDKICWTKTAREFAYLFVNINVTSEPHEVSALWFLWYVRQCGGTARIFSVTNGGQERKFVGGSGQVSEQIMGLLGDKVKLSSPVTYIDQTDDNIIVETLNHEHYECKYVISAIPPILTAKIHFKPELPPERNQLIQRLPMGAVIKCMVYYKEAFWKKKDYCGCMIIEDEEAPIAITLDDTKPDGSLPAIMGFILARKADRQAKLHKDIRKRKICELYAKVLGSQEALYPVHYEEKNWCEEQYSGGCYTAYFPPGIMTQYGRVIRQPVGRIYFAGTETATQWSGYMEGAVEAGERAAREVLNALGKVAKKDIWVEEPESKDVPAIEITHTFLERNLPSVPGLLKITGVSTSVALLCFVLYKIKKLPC
# [11] = system: Rattus norvegicus; test: Ex vivo increase in brain glycine level in Sprague-Dawley rat whole brain at 38.5 mg/kg, ip after 6 hrs relative to control; assay type: functional; details: route intraperitoneal
# Method in brief: (§5)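 Male rats (~300 g) dosed i.p. in corn oil vehicle, killed by decapitation 3, 6 or 12 h later. Whole brains were flash-frozen, homogenized in 5 volumes ice-cold water, extracted with ice-cold methanol and centrifuged. Amino acids were derivatized with OPA/isobutyryl-L-cysteine and measured by HPLC-fluorescence on a C18 column at 30 °C. Values are % of vehicle control, N = 3–5 per group.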
# [12] = system: Rattus norvegicus; test: Ex vivo increase in brain glycine level in Sprague-Dawley rat whole brain at 38.5 mg/kg, ip after 3 hrs relative to control; assay type: functional; parameters: dose 38.5 mg/kg; method in brief: as §5
# 4-aminobutyrate aminotransferase, mitochondrial (Homo sapiens), sequence (P80404 whole entry): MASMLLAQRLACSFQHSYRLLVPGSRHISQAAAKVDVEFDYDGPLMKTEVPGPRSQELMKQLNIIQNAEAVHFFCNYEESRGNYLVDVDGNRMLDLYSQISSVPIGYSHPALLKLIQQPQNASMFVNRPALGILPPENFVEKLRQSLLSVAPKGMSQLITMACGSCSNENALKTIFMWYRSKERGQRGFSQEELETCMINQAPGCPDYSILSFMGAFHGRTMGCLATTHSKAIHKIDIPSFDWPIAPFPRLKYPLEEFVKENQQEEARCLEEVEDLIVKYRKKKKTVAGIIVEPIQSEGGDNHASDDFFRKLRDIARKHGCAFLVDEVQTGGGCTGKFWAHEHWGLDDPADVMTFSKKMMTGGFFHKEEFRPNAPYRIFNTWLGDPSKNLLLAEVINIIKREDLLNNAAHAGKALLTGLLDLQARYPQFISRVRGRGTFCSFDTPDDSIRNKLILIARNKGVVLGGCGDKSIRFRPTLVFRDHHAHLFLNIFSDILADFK
Activity [1],Activity [2],SMILES,also measured
inactive,inactive,C#CCN(CC#C)/N=C/Cc1cccc(C)c1,–
inactive,inactive,C#CCN/N=C/Cc1cccc(OC)c1,–
inactive,inactive,C#CCN/N=C/Cc1cccc(Cl)c1,–
inactive,inactive,C#CCN(CC#C)/N=C/Cc1ccccc1C,–
–,–,N/N=C\Cc1ccccc1,Activity [3]: inactive; inhibition in vivo at 30 mg/kg [4]: 66%; inhibition [1]: 10%; Activity [5]: 489%; inhibition in vivo at 30 mg/kg [6]: 66%; Activity [7]: inactive; Activity [8]: 418%; inhibition in vivo at 30 mg/kg [9]: 70%
inactive,inactive,C#CCN/N=C/Cc1ccc(OC)cc1,–
inactive,inactive,C#CCN/N=C/Cc1ccc(C(F)(F)F)cc1,–
inactive,inactive,C#CCN(CC#C)/N=C/Cc1ccccc1F,–
inactive,inactive,C#CCN/N=C/Cc1cccc(F)c1,–
inactive,inactive,C#CCN(CC#C)/N=C/Cc1cccc(OC)c1,–
inactive,inactive,C#CCN/N=C/Cc1ccc(C)cc1,–
inactive,inactive,C#CCN(CC#C)/N=C/Cc1cccc(Cl)c1,–
inactive,inactive,C#CCN/N=C/Cc1ccccc1F,–
–,–,NNCCc1ccccc1 [PHENELZINE],inhibition (INH) [10]: > 95%
inactive,inactive,C#CCN(CC#C)/N=C/Cc1ccccc1C(F)(F)F,–
inactive,inactive,C#CCN/N=C/Cc1ccccc1C(F)(F)F,–
inactive,inactive,C#CCN/N=C/Cc1ccccc1,Activity [11]: 216%; Activity [12]: Active

Activity [1],Activity [2],SMILES,also measured
inactive,inactive,C#CCN(CC#C)/N=C/Cc1cccc(F)c1,–
inactive,inactive,C#CCN/N=C/Cc1ccccc1Cl,–
inactive,inactive,C#CCN/N=C/Cc1ccc(Cl)cc1,–
inactive,inactive,C#CCN(CC#C)/N=C/Cc1ccc(F)cc1,–
inactive,inactive,C#CCN(CC#C)/N=C/Cc1cccc(C(F)(F)F)c1,–
inactive,inactive,C#CCN(CC#C)/N=C/Cc1ccccc1OC,–
inactive,inactive,C#CCN/N=C/Cc1ccccc1OC,–
inactive,inactive,C#CCN(CC#C)/N=C/Cc1ccc(C(F)(F)F)cc1,–
inactive,inactive,C#CCN(CC#C)/N=C/Cc1ccccc1Cl,–
inactive,inactive,C#CCN/N=C/Cc1ccc(F)cc1,–
inactive,inactive,C#CCN(CC#C)/N=C/Cc1ccc(OC)cc1,–
inactive,inactive,C#CCN/N=C/Cc1cccc(C(F)(F)F)c1,–
inactive,inactive,C#CCN/N=C/Cc1ccccc1C,–
inactive,inactive,C#CCN/N=C/Cc1cccc(C)c1,–
inactive,inactive,C#CCN(CC#C)/N=C/Cc1ccc(Cl)cc1,–
inactive,inactive,C#CCN(CC#C)/N=C/Cc1ccc(C)cc1,–
